For data set [1], the system named is T1, Lysosomal acid glucosylceramidase (Homo sapiens), P04062 [N409S].
T1 sequence (whole entry): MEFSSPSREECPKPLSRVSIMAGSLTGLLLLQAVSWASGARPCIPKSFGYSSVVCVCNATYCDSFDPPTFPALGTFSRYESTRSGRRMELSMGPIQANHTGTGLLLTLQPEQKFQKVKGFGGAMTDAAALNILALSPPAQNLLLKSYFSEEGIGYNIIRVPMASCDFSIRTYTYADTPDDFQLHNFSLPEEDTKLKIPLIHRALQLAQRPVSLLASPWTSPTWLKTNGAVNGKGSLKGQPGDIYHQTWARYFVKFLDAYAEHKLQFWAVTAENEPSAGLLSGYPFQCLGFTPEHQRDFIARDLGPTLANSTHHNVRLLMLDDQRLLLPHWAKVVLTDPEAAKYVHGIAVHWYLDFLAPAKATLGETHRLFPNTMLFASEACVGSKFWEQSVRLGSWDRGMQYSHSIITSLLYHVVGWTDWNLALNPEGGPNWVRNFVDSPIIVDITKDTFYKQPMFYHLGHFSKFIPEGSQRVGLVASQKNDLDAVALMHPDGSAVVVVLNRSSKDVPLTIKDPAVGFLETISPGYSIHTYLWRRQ
Kind of data set: Activation of beta-glucocerebrosidase N370S mutant in Goucher lymphoblasts at 50 uM after 3 days relative to control.

The target in data set [2] is T2, Lysosomal acid glucosylceramidase (Homo sapiens, UniProt P04062).
T2 sequence (P04062 whole entry): T1 sequence (whole entry) with S409N
Kind of data set: Inhibition of human placental beta-glucocerebrosidase.

The subject of a further data set is HL-60. Kind of data set: Cytotoxicity against human HL60 cells assessed as dead cells at 100 uM after 3 days by propidium iodide staining based flow cytometry. It counts as cell-based. The settings on record: hl-60, 72 h. In short, it runs like this: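 HL60 cells exposed to compound at 100 µM for 3 days; cytotoxicity reported as percentage of dead cells.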

Where a chain is given by its changes, count along the chain named. Bounds are passed on as bounds.

A word on the IC50: it is the concentration that inhibits the measured activity by half. Higher therefore signals a need for much substance. `O=C1[C@@H](O)[C@H](O)[C@@H](O)CN1CCCCCCO` showed a fold change (FC) in data set [1] of 1.8. Besides, the IC50 in data set [2] is greater than 500 µM. In addition, in the data set with HL-60, the Activity is listed as 3.44%.

`O=C1[C@H](O)[C@H](O)[C@H](O)CN1CCCCCCO` registered a fold change (FC) in data set [1] of 2.5. Further, the IC50 in data set [2] was greater than 500 µM. In addition, the Activity in the data set on HL-60 was 3.23%.

Turning to `CCCCCCCCN1C[C@@H](O)[C@@H](O)[C@H](O)C1=O`, the fold change (FC) in data set [1] turned out to be 6.2. The IC50 in data set [2] worked out at 175 µM. Moreover, the Activity in the data set on HL-60 is listed as 3.51%.

`CCCOCCN1C[C@@H](O)[C@@H](O)[C@H](O)C1=O`: the fold change (FC) in data set [1] was 3.8. The 50% inhibitory concentration (IC50) in data set [2] is greater than 500 µM. Also, in the data set with HL-60, the Activity worked out at 2.39%.

Take `CCCN(CCC)CCN1C[C@@H](O)[C@@H](O)[C@H](O)C1=O`: in data set [1], the fold change (FC) is 3.9. This molecule came in with an IC50 in data set [2] of 253 µM. Besides, the Activity with HL-60 was 3.45%.

For `CCCCCCCCCCN1C[C@@H](O)[C@@H](O)C1=O`, the fold change (FC) in data set [1] came out at 1.5. Also, half-maximal inhibition in data set [2] (IC50) was put at 285 µM. The Activity with HL-60 is 6.69%.

Turning to `CCCCCCCCCCN1CC(NC(C)=O)[C@@H](O)C(O)C1=O` (single isomer, unassigned), the IC50 in data set [2] was greater than 500 µM. Also, in the data set on HL-60, the Activity was 7.58%.

`CCCCCCCCCCN1C[C@H](O)[C@@H](O)[C@H](O)C1=O` returned a fold change (FC) in data set [1] of 2. This molecule also returned an IC50 in data set [2] of 295 µM. Besides, the Activity with HL-60 came out at 11.2%.

On to `O=C1[C@@H](O)[C@H](O)[C@H](O)CN1CCO`, for which, in data set [2], the IC50 was greater than 500 µM. In addition, the Activity in the data set on HL-60 is 2.95%.

`O=C1[C@@H](O)[C@H](O)[C@H](O)CN1Cc1ccccc1` had a fold change (FC) in data set [1] of 3.4. Moreover, the IC50 in data set [2] was greater than 500 µM. Further, in the data set with HL-60, the Activity amounted to 3.46%.

As for `CCCCCCCCCCN1C[C@@H](O)[C@@H](O)[C@H](O)C1=O`, the fold change (FC) in data set [1] came out at 2.1. In data set [2], this molecule came in with an IC50 of 46 µM. In the data set with HL-60, the Activity turned out to be 5.19%.

Regarding `CCCCN1C[C@H](O)[C@@H](O)[C@H](O)[C@H]1CO`, the Activity with HL-60 came to 2.69%.

Consider `CCCCCCCCN1C[C@@H](O)C(O)[C@H](O)C1`, for which the IC50 in data set [2] was greater than 500 µM. For the same molecule, the Activity in the data set on HL-60 is 3.55%.

For `CCCCCCCCCCN1C[C@@H](O)[C@@H](O)[C@@H](O)C1=O`, in data set [1], the fold change (FC) worked out at 2.9. The molecule further yielded an IC50 in data set [2] of 463 µM. In the data set on HL-60, the Activity is recorded as 10.22%.

In turn, `CCCOCCCCCCN1C[C@@H](O)[C@@H](O)[C@H](O)C1=O` gave a fold change (FC) in data set [1] of 3.6. The molecule further returned an IC50 in data set [2] of 127 µM. The Activity in the data set with HL-60 came to 4.33%.

As to `CCCCN1C[C@@H](O)[C@@H](O)[C@H](O)C1=O`, the half-maximal inhibitory concentration (IC50) in data set [2] was greater than 500 µM. Moreover, the Activity with HL-60 worked out at 2.78%.

`CCCCCCCCCN1C[C@@H](O)[C@@H](O)[C@H](O)C1=O` had a fold change (FC) in data set [1] of 2. Moreover, in data set [2], the IC50 came out at 102 µM. Also, in the data set on HL-60, the Activity amounted to 4.71%.

As for `CC(=O)NC1CN(CCCCCCO)C(=O)C(O)[C@@H]1O` (single isomer, unassigned), the fold change (FC) in data set [1] was 1.3. This molecule yielded an IC50 in data set [2] greater than 500 µM. In the data set with HL-60, the Activity is on record as 2.9%.

In data set [1], `O=C1[C@@H](O)[C@H](O)[C@H](O)CN1CCCCCCO` registered a fold change (FC) of 4.1. For the same molecule, the IC50 in data set [2] is greater than 500 µM. Moreover, in the data set on HL-60, the Activity was 3.75%.

`O=C1[C@H](O)[C@H](O)CN1CCCCCCO` returned a fold change (FC) in data set [1] of 1.8. The molecule also returned an IC50 in data set [2] greater than 500 µM. For the same molecule, in the data set with HL-60, the Activity is given as 3.57%.

In the case of `O=C1NC[C@@H](O)[C@@H](O)[C@@H]1O`, in data set [2], the IC50 is greater than 500 µM. Besides, the Activity in the data set with HL-60 is 2.77%.

These data come from ChEMBL document CHEMBL1138500 (J Med Chem, 2009).
